The source made the active and inactive calls.
Assays:
[1] = test system: Mus musculus; assay: Anticonvulsant activity in mouse assessed as protection against metrazole-induced seizures at 30 mg/kg, ip after 4 hrs by subcutaneous pentylenetetrazole seizure threshold test; type: functional, organism-based; set-up: dose 30 mg/kg
Summary of the method: (§1)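 Screen in mice given 30, 100 or 300 mg/kg ip in 0.9% NaCl or 30% PEG 400 (0.01 ml/g), four animals per dose. Subcutaneous metrazole challenge was given to one mouse per dose at 30 min and to another at 4 h. Activity was scored as the lowest active dose.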

[2] = test system: Mus musculus; assay: Anticonvulsant activity in mouse assessed as protection against maximal electroshock-induced hindlimb tonic extensor component of seizure at 300 mg/kg, ip after 30 mins by MES test; type: functional, organism-based; set-up: dose 300 mg/kg
Summary of the method: (§2)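 Mice were dosed ip at 30, 100 or 300 mg/kg in 0.9% NaCl or 30% PEG 400 (0.01 ml/g), with four animals per dose. One mouse per dose got MES at 30 min and another at 4 h. Stimulus: 60-Hz AC, 50 mA, 0.2 s, corneal electrodes. Protection was abolition of hindlimb tonic extension; the lowest active dose was scored.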

[3] = test system: Mus musculus; assay: Anticonvulsant activity in mouse assessed as protection against maximal electroshock-induced hindlimb tonic extensor component of seizure at 30 mg/kg, ip after 4 hrs by MES test; type: functional, organism-based; set-up: dose 30 mg/kg; summary of the method: as §2
[4] = test system: Mus musculus; assay: Anticonvulsant activity in mouse assessed as protection against metrazole-induced seizures at 30 mg/kg, ip after 30 mins by subcutaneous pentylenetetrazole seizure threshold test; type: functional, organism-based; set-up: dose 30 mg/kg; summary of the method: as §1
[5] = test system: Mus musculus; assay: Neurotoxicity in ip dosed mouse assessed as CNS depression; type: toxicity, organism-based, Central nervous system; details: in vivo
[6] = test system: Mus musculus; assay: Anticonvulsant activity against metrazole-induced seizures in ip dosed mouse assessed as duration of action by subcutaneous pentylenetetrazole seizure threshold test; type: functional; summary of the method: as §1
[7] = test system: Mus musculus; assay: Anticonvulsant activity in ip dosed mouse assessed as protection against maximal electroshock-induced hindlimb tonic extensor component of seizure by MES test; type: functional
Summary of the method: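 Mice dosed ip at 30, 100 and 300 mg/kg, compound in 0.9% NaCl or 30% PEG 400 (0.01 ml/g); four animals per dose, one tested at 30 min and one at 4 h. Seizure induced by 60-Hz corneal current, 50 mA, 0.2 s; protection = abolition of hindlimb tonic extension. ED50 with confidence limits by Litchfield–Wilcoxon.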

[8] = Neurotoxicity in ip dosed mouse by rotarod test; type: toxicity, organism-based; details: in vivo
[9] = test system: Mus musculus; assay: Anticonvulsant activity in ip dosed mouse assessed as protection against metrazole-induced seizures by subcutaneous pentylenetetrazole seizure threshold test; type: functional
Summary of the method: (§3)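 Against subcutaneous metrazole in ip-dosed mice (0.9% NaCl or 30% PEG 400 vehicle), ED50 was taken at 30 min or at the time of peak effect (0.5 h or 2 h, as the line states). ED50 and confidence limits were derived by Litchfield–Wilcoxon.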

[10] = test system: Mus musculus; assay: Anticonvulsant activity in mouse assessed as protection against metrazole-induced seizures at 300 mg/kg, ip after 4 hrs by subcutaneous pentylenetetrazole seizure threshold test; type: functional, organism-based; set-up: dose 300 mg/kg; summary of the method: as §1
[11] = test system: Mus musculus; assay: Anticonvulsant activity in mouse assessed as protection against maximal electroshock-induced hindlimb tonic extensor component of seizure at 300 mg/kg, ip after 4 hrs by MES test; type: functional, organism-based; set-up: dose 300 mg/kg; summary of the method: as §2
[12] = test system: Mus musculus; assay: Anticonvulsant activity in mouse assessed as protection against metrazole-induced seizures at 300 mg/kg, ip after 30 mins by subcutaneous pentylenetetrazole seizure threshold test; type: functional, organism-based; set-up: dose 300 mg/kg; summary of the method: as §1
[13] = test system: Mus musculus; assay: Anticonvulsant activity in ip dosed mouse assessed as protection against metrazole-induced seizures after 0.5 hrs by subcutaneous pentylenetetrazole seizure threshold test; type: functional; summary of the method: as §3
[14] = test system: Mus musculus; assay: Anticonvulsant activity in ip dosed mouse assessed as protection against maximal electroshock-induced hindlimb tonic extensor component of seizure after 2 hrs by MES test; type: functional
Summary of the method: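 MES ED50 in ip-dosed mice (0.9% NaCl or 30% PEG 400 vehicle) was read at the time of peak effect (2 h). Stimulus: 60-Hz AC, 50 mA, 0.2 s via corneal electrodes, with abolition of hindlimb tonic extension as the end point. ED50 and confidence limits were derived by Litchfield–Wilcoxon.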

[15] = test system: Mus musculus; assay: Anticonvulsant activity in ip dosed mouse assessed as protection against metrazole-induced seizures after 2 hrs by subcutaneous pentylenetetrazole seizure threshold test; type: functional; summary of the method: as §3
[16] = test system: Mus musculus; assay: Anticonvulsant activity against maximal electroshock-induced hindlimb tonic extensor component of seizure in ip dosed mouse assessed as duration of action by MES test; type: functional; summary of the method: as §2
[17] = test system: Mus musculus; assay: Anticonvulsant activity in mouse assessed as protection against maximal electroshock-induced hindlimb tonic extensor component of seizure at 100 mg/kg, ip after 30 mins by MES test; type: functional, organism-based; set-up: dose 100 mg/kg; summary of the method: as §2
[18] = test system: Mus musculus; assay: Anticonvulsant activity in mouse assessed as protection against maximal electroshock-induced hindlimb tonic extensor component of seizure at 100 mg/kg, ip after 4 hrs by MES test; type: functional, organism-based; set-up: dose 100 mg/kg; summary of the method: as §2
[19] = test system: Mus musculus; assay: Anticonvulsant activity in mouse assessed as protection against metrazole-induced seizures at 100 mg/kg, ip after 4 hrs by subcutaneous pentylenetetrazole seizure threshold test; type: functional, organism-based; set-up: dose 100 mg/kg; summary of the method: as §1

SMILES	Activity [2]	Activity [4]	Activity [10]	Activity [11]	Activity [12]	other results
CN1C(=O)CC(CCN2C(=O)C=CC2=O)(c2ccccc2)C1=O (stereo not given)	inactive	Active				Activity [1]: Active; Activity [3]: Active; Activity [5]: Toxic; Time [6]: 3.5 h
CN1C(=O)CC(C)(c2ccccc2)C1=O (stereo not given) [METHSUXIMIDE]	Active	Active	inactive	Active		ED50 [7]: 76 mg/kg; TD50 [8]: 188 mg/kg; ED50 [9]: 35 mg/kg
CN1C(=O)CC(C(=O)c2ccc(N3C(=O)C=CC3=O)cc2)(c2ccccc2)C1=O (stereo not given)	inactive		inactive	inactive	inactive	
CN1C(=O)CC(C(=O)CBr)(c2ccccc2)C1=O (stereo not given)	inactive	Active	inactive	inactive		
CN1C(=O)CC(c2ccc(NC(=O)CBr)cc2)C1=O (stereo not given)	inactive	Active		inactive		Activity [1]: Active; TD50 [8]: 54 mg/kg; ED50 [13]: 35 mg/kg; Activity [5]: Toxic; Time [6]: 3.5 h
CN1C(=O)CC(c2ccc(NC(=O)/C=C\C(=O)O)cc2)C1=O (stereo not given)	inactive		inactive	inactive	inactive	
CN1C(=O)CC(CCNC(=O)/C=C\C(=O)O)(c2ccccc2)C1=O (stereo not given)	inactive		inactive	inactive	inactive	
CCC1(C)CC(=O)NC1=O (stereo not given) [ETHOSUXIMIDE]	inactive		inactive	inactive	Active	ED50 [7]: > 1000 mg/kg; ED50 [9]: 130 mg/kg
CN1C(=O)CC(CCCNC(=O)CCl)(c2ccccc2)C1=O (stereo not given)	inactive		inactive	inactive	inactive	
CN1C(=O)CC(C(=O)CCl)(c2ccccc2)C1=O (stereo not given)	Active	Active	inactive	Active		ED50 [14]: 225 mg/kg; ED50 [15]: 100 mg/kg; Time [16]: 3.5 h
CN1C(=O)CC(CCNC(=O)CCl)(c2ccccc2)C1=O (stereo not given)	inactive		inactive	inactive	inactive	
CN1C(=O)CC(c2ccccc2)C1=O (stereo not given) [PHENSUXIMIDE]		Active		Active		Activity [1]: Active; TD50 [8]: 232 mg/kg; Activity [17]: Active; ED50 [9]: 50 mg/kg
CN1C(=O)CC(c2ccc(NC(=O)CCl)cc2)C1=O (stereo not given)	inactive		inactive	inactive	inactive	
CN1C(=O)CC(c2ccc(NC(=O)CI)cc2)C1=O (stereo not given)	inactive	Active	inactive			Activity [18]: Active; Activity [5]: Toxic
CN1C(=O)CC(CCCN2C(=O)C=CC2=O)(c2ccccc2)C1=O (stereo not given)	inactive			inactive	inactive	Activity [19]: Active; Activity [5]: Toxic
CN1C(=O)CC(C(=O)c2ccc(NC(=O)CBr)cc2)(c2ccccc2)C1=O (stereo not given)	inactive		inactive	inactive	inactive	
CN1C(=O)CC(CCCNC(=O)/C=C\C(=O)O)(c2ccccc2)C1=O (stereo not given)	inactive		inactive	inactive	inactive	
CN1C(=O)CC(c2ccc(N3C(=O)C=CC3=O)cc2)C1=O (stereo not given)	inactive	Active	inactive	inactive		Activity [5]: Toxic
CN1C(=O)CC(C(=O)c2ccc(NC(=O)/C=C\C(=O)O)cc2)(c2ccccc2)C1=O (stereo not given)	inactive		inactive	inactive	inactive	

— ChEMBL document CHEMBL3244302, “Potential long-acting anticonvulsants. 1; Synthesis and activity of succinimides containing an alkylating group at the 2 position” (J Med Chem, 1977)
